Source: PubChem BioAssay (several laboratories)
The list is not random: actives were taken first. Their share in the collection is about 3%.
Apaf1 inhib = inhibitors of human Apaf-1 apoptosome, primary screen, biochemical, DEVD-Rh110 fluorescence, uHTS | reconstituted apoptosome caspase-3 activity | 330,000 tested, 0.71% active | inhibition, % at 20 µM | Apoptotic protease-activating factor 1 (Homo sapiens), O14727; active means inhibition of at least 40% at 20 µM;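 further: plate controls were DMSO wells for no effect and DEVD-CHO caspase inhibitor wells for full effect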
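Material: reconstituted apoptosome with Apaf-1, cytochrome c, caspase-9, procaspase-3, dATP / Buffer or medium: pH 7.5 Hepes buffer with CHAPS, BSA, DTT / Also added: cytochrome c with DEVD-Rh110 / Schedule: compound with Apaf-1, dATP, procaspase-3 30 min, then 50 min reaction, room temperature / Technique: rhodamine 110 fluorescence at Ex 480/Em 540 nm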
MEKK3 PB1 HTS = modulators of MEKK3-MEK5 PB1 binding, primary screen, biochemical, wildtype MEKK3, multiplex bead flow cytometry, Alexa488-MEK5. Mitogen-activated protein kinase kinase kinase 3 (Homo sapiens), Q99759. 290,000 tested, 1.4% active. binding response (% of control), % at 10 µM. bead-based flow cytometry, Alexa488-MEK5 binding to MEKK3; actives lie on both sides; 0 = blocked by unlabeled MEK5, 100 = vehicle;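 active means binding response more than 3 SD above or below the average of its plate-row segment, actives on both sides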;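 further: Alexa488 bead fluorescence after subtracting the streptavidin-only scavenger bead signal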
MEKK2mut PB1 HTS = MEK5 binding signal on mutant MEKK2 PB1, primary screen, biochemical, multiplex bead flow cytometry, Alexa488-MEK5. Alexa488-MEK5 binding to MEKK2 mutant. percent response, % at 10 µM. 290,000 tested, 0.35% active. AID 1530, 2009; in the data active means percent response above about 24%, passing the limit was not always enough
UBC13 inh = UBC13 polyubiquitin chain formation inhibitors, primary screen, biochemical, TR-FRET, uHTS. 330,000 tested, 0.47% active. Ubiquitin-conjugating enzyme E2 N (Homo sapiens), P61088. inhibition, % at 20 µM; in the data active means inhibition above about 45%, passing the limit was not always enough
Target sequence (P61088 whole entry, looked up): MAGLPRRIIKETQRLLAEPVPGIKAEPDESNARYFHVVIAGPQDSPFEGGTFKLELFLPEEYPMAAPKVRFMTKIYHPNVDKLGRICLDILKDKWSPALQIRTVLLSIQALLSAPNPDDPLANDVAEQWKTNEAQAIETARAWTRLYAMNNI
MEKK2wt PB1 HTS = modulators of MEK5 binding to wildtype MEKK2, primary screen, biochemical, multiplex bead flow cytometry, Alexa488-MEK5. binding response (% of control), % at 10 µM. 290,000 tested, 1.1% active. Alexa488-MEK5 binding to MEKK2 WT; actives lie on both sides. Mitogen-activated protein kinase kinase kinase 2 (Homo sapiens), Q9Y2U5; in the data active means binding response below about 67% or above about 130%
UCH37 inh = inhibitors of human UCH37 deubiquitinase, primary screen, biochemical, Ub-AMC cleavage, fluorescence | 330,000 tested, 0.33% active | Ubiquitin carboxyl-terminal hydrolase isozyme L5 (Homo sapiens), Q9Y5K5 | purified proteasome/UCH37 | AID 588478, 2011 | inhibition, % (no concentration beside the values);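 active means mean inhibition over replicate wells above about 20%, limit read from the data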;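 further: 0% = compound-free wells with enzyme and 100% = wells lacking proteasome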
Target sequence (Q9Y5K5 whole entry, looked up): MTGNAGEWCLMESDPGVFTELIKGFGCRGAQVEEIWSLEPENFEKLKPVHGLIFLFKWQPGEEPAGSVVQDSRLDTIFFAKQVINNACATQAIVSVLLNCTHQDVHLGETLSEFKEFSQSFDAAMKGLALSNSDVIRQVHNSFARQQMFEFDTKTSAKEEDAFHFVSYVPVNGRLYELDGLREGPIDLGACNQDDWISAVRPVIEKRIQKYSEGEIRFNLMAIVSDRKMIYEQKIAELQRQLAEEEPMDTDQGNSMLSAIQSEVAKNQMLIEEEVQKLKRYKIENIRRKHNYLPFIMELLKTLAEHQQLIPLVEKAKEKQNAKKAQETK
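Material: Human UCH37 enzyme supplied as purified proteasome complex | Schedule: 30 min preincubation with enzyme, 25 min cleavage at room temperature | Detection: AMC fluorescence 355/460 nm | Measure: % inhibition of Ub-AMC cleavage fluorescence | Controls: Wells without proteasome as full block, compound-free enzyme plus substrate as uninhibited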
MEKK2wt confirm = modulators of MEK5 binding to wildtype MEKK2, confirmation, biochemical, single concentration, multiplex bead flow cytometry; binding response (% of control), % at 10 µM; Alexa488-MEK5 binding to MEKK2 WT; actives lie on both sides; 5,900 tested, 2.4% active; shares compounds with MEKK3 PB1 HTS; in the data active means binding response below about 16% or above about 210%; inactive means in between
MEKK2mut confirm = mutant MEKK2 PB1-MEK5 binding signal retest – biochemical, single concentration, multiplex bead flow cytometry, confirmation | Alexa488-MEK5 binding to MEKK2 mutant | percent response, % at 10 µM | shares compounds with MEKK3 PB1 HTS | 5,900 tested, 2% active | AID 1893, 2009; in the data active means percent response mostly above about 71%, no sharp cut-off; inactive means mostly below about 38%;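 further: higher means compound restores mutant binding toward wildtype level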
MEKK3 confirm = MEKK3 wild-type PB1 binding to MEK5, inhibitors, confirmation, biochemical, bead multiplex flow cytometry, single concentration, wildtype | Alexa488-MEK5 binding to MEKK3; stronger effect = lower value | shares compounds with MEKK3 PB1 HTS | binding response (% of control), % at 10 µM | AID 1894, 2009 | 5,900 tested, 1.8% active;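 active means binding response below 72% of control, or above a set upper limit, though filed actives all read lower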;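 further: 100% = DMSO only wells and 0% = binding blocked by excess unlabeled MEK5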
* = called active by the depositor; / = not tested or not shown; [ ] = dose if it differs, or a comment.

SMILES	Apaf1 inhib	MEKK3 PB1 HTS	MEKK2mut PB1 HTS	UBC13 inh	MEKK2wt PB1 HTS	UCH37 inh	MEKK2wt confirm	MEKK2mut confirm	MEKK3 confirm
COC(=O)c1c(NC(=O)/C=C/c2ccco2)sc2c1CCC2	8	134*	2	-7	104	3	96	-4	100
N/C(COc1cc(Cl)cc(Cl)c1)=N\O	-7	135*	25	-6	115	/	105	-2	107
Cc1cccc(C)c1OCc1n[nH]c(=S)n1-c1ccccc1	0	75	-11	0	78	1	/	/	/
COc1ccc(-c2nsc3c(N4CCN(S(=O)(=O)c5ccccc5F)CC4)ncnc23)cc1	-16	71*[inhibitor]	-14	11	80	-36	101	-5	100
O=C(Cc1cccs1)N/N=C/C=C/c1ccccc1	0	129*	0	-20	104	/	104	0	104
O=C(O)C1C2CC3OC(=O)C1C3C2 (stereo not given)	/	/	/	/	/	1	/	/	/
Cc1ccc(NC(=O)c2ccc(=O)n(CC(=O)Nc3c(C)cc(C)cc3C)n2)cc1	19	97	0	-8	93	5	/	/	/
Cc1cc(N/N=C/c2ccccc2O)c2ccccc2n1	30	108	14	4	186*	/	135	14	102
CCOC(=O)c1c(C)[nH]c(C(=O)COC(=O)COc2ccccc2C=O)c1C	5	70*[inhibitor]	-2	-9	91	5	98	2	101
COc1ccccc1/C=N/NC(=O)C(=O)Nc1ccccc1OC(F)(F)C(F)F	16	134*	1	-5	104	/	97	-8	98
O=C(NCc1ccco1)C1CCN(c2ccc(S(=O)(=O)N3CCOCC3)cc2[N+](=O)[O-])CC1	3	71*[inhibitor]	-10	-29	79	2	100	-1	102
CCOC(=O)N1CC=C2C(C#N)=C(N)C(C#N)(C#N)[C@H](c3ccsc3)[C@H]2C1	-7	100	-1	8	101	-11	/	/	/
CC(/C=N/Nc1ncc(C)c(=O)[nH]1)=C\c1ccccc1	0	140*	5	-31	123	/	98	-3	102
CCOc1ccc(NC(=S)NCCCc2ccccc2)cc1	4	104	4	-14	89	1	/	/	/
CC(NC(=O)Nc1ccc(F)cc1)C(c1cccs1)N1CCCC1 (stereo not given)	-11	142*	1	-11	117	2	109	3	105
NNc1nc2ccc(F)cc2s1	9	94	-2	8	92	4	/	/	/
Cc1onc(-c2c(Cl)cccc2Cl)c1NC(=O)NN(C)C	6	68	-30	-4	78	6	/	/	/
CCOC(=O)c1c(NC(=O)CSc2nc3ccccc3[nH]2)sc2c1CC(C)(C)NC2(C)C	17	/	/	15	/	0	/	/	/
